In ChEMBL document CHEMBL4732146, “Nitric oxide-donating and reactive oxygen species-responsive prochelators based on 8-hydroxyquinoline as anticancer agents” (Eur J Med Chem, 2021):
pIC50: −log10 of the molar value. Calls of active or inactive are those of the source. The calls are words filed in the database; no cut-off is given here.

What was measured:
[1] = test system: HeLa; assay: Cytotoxicity against human HeLa cells assessed as reduction in cell viability at 10 to 20 uM measured after 48 hrs by MTT assay; type: functional, cell-based; conditions: dose 10-20 µM
[2] = test system: PANC-1; assay: Cytotoxicity against human PANC-1 cells assessed as reduction in cell viability at 10 uM measured after 48 hrs by MTT assay; type: functional, cell-based
How it was run: (§1)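 MTT assay with 48 h compound exposure at 10 or 20 µM. Cells seeded 6 × 10⁴ per well and grown 24 h beforehand. MTT 4 h, DMSO solubilisation, A490 read. Percent cell death given as mean ± SD, n = 3.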

[3] = test system: PANC-1; assay: Cytotoxicity against human PANC-1 cells assessed as reduction in cell viability at 20 uM measured after 48 hrs by MTT assay relative to control; type: functional; how it was run: as §1
[4] = test system: HepG2; assay: Cytotoxicity against human HepG2 cells assessed as reduction in cell viability at 10 to 20 uM measured after 48 hrs by MTT assay; type: functional, cell-based; conditions: dose 10-20 µM; how it was run: as §1
[5] = test system: A549; assay: Cytotoxicity against human A549 cells assessed as reduction in cell viability at 10 to 20 uM measured after 48 hrs by MTT assay; type: functional, cell-based; conditions: dose 10-20 µM
[6] = Metal chelating activity assessed as compound-Cu2+ complex formation measured after 40 mins by calcein dye based fluorescence assay; conditions: dose 10-50 µM
How it was run: (§2)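 Calcein (10 µM) in 50 mM HEPES was quenched by 10 µM CuCl₂ (or FeCl₃ for the Fe³⁺ arm). Chelator was added from DMSO stock to a final 10 or 50 µM and incubated 40 min at room temperature. Recovery rate was calculated from fluorescence (λex 485 / λem 520 nm); n = 3.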

[7] = Metal chelating activity assessed as compound-Fe3+ complex formation measured after 40 mins by calcein dye based fluorescence assay; conditions: dose 10-50 µM; how it was run: as §2
[8] = test system: MCF7; assay: Cytotoxicity against human MCF7 cells assessed as reduction in cell viability at 10 to 20 uM measured after 48 hrs by MTT assay; type: functional, cell-based; conditions: dose 10-20 µM; how it was run: as §1
[9] = test system: HepG2; assay: Cytotoxicity against human HepG2 cells assessed as reduction in cell viability measured after 48 hrs in presence of FeCl3 by MTT assay; type: functional, cell-based; conditions: HepG2, 48 h
How it was run: (§3)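 Cells seeded 6 × 10⁴ per well, cultured 24 h at 37 °C under 5% CO₂, then exposed to compound for 48 h, with or without 50 µM CuCl₂ or FeCl₃ co-incubation. MTT added for 4 h at 37 °C, formazan dissolved in DMSO, A490 read. IC50 reported as mean (SD), n = 3.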

[10] = Drug metabolism in human PANC-1 cells assessed as nitric oxide release at 10 uM measured after 8 hrs by Griess assay; type: ADME, cell-based; conditions: panc-1, 8 h
How it was run: (§4)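 Cells exposed 8 h to 10 µM compound. Nitrite measured by Griess reagent kit at 540 nm against a NaNO₂ calibration curve. Mean ± SD, n = 3.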

[11] = test system: HCT-116; assay: Cytotoxicity against human HCT-116 cells assessed as reduction in cell viability measured after 48 hrs by MTT assay; type: functional, cell-based; conditions: HCT-116, 48 h; how it was run: as §3
[12] = test system: SW1990; assay: Cytotoxicity against human SW1990 cells assessed as reduction in cell viability measured after 48 hrs in presence of CuCl2 by MTT assay; type: functional, cell-based; conditions: SW1990, 48 h; how it was run: as §3
[13] = test system: SW1990; assay: Cytotoxicity against human SW1990 cells assessed as reduction in cell viability measured after 48 hrs in presence of FeCl3 by MTT assay; type: functional, cell-based; conditions: SW1990, 48 h; how it was run: as §3
[14] = test system: HeLa; assay: Cytotoxicity against human HeLa cells assessed as reduction in cell viability measured after 48 hrs in presence of FeCl3 by MTT assay; type: functional, cell-based
[15] = test system: MCF7; assay: Cytotoxicity against human MCF7 cells assessed as reduction in cell viability measured after 48 hrs in presence of CuCl2 by MTT assay; type: functional, cell-based; conditions: MCF7, 48 h; how it was run: as §3
[16] = test system: HepG2; assay: Cytotoxicity against human HepG2 cells assessed as reduction in cell viability measured after 48 hrs in presence of CuCl2 by MTT assay; type: functional, cell-based; conditions: HepG2, 48 h; how it was run: as §3
[17] = test system: PC-3; assay: Cytotoxicity against human PC-3 cells assessed as reduction in cell viability measured after 48 hrs in presence of CuCl2 by MTT assay; type: functional, cell-based; conditions: PC-3, 48 h; how it was run: as §3
[18] = test system: A549; assay: Cytotoxicity against human A549 cells assessed as reduction in cell viability measured after 48 hrs in presence of FeCl3 by MTT assay; type: functional, cell-based; conditions: A549, 48 h
[19] = test system: PANC-1; assay: Cytotoxicity against human PANC-1 cells assessed as reduction in cell viability measured after 48 hrs by MTT assay; type: functional, cell-based; conditions: PANC-1, 48 h; how it was run: as §3
[20] = Cytotoxicity against human RWPE2 cells assessed as reduction in cell viability measured after 48 hrs by MTT assay; type: cell-based; conditions: RWPE2, 48 h; how it was run: as §3
[21] = test system: A549; assay: Cytotoxicity against human A549 cells assessed as reduction in cell viability measured after 48 hrs in presence of CuCl2 by MTT assay; type: functional, cell-based; conditions: A549, 48 h
[22] = test system: HeLa; assay: Cytotoxicity against human HeLa cells assessed as reduction in cell viability measured after 48 hrs by MTT assay; type: functional, cell-based
[23] = test system: PC-3; assay: Cytotoxicity against human PC-3 cells assessed as reduction in cell viability measured after 48 hrs by MTT assay; type: functional, cell-based; conditions: PC-3, 48 h; how it was run: as §3
[24] = test system: HCT-116; assay: Cytotoxicity against human HCT-116 cells assessed as reduction in cell viability measured after 48 hrs in presence of FeCl3 by MTT assay; type: functional, cell-based; conditions: HCT-116, 48 h; how it was run: as §3
[25] = test system: HepG2; assay: Cytotoxicity against human HepG2 cells assessed as reduction in cell viability measured after 48 hrs by MTT assay; type: functional, cell-based; conditions: HepG2, 48 h; how it was run: as §3
[26] = Cytotoxicity against human H6C7 cells assessed as reduction in cell viability measured after 48 hrs by MTT assay; type: cell-based; conditions: H6C7, 48 h; how it was run: as §3
[27] = test system: PANC-1; assay: Cytotoxicity against human PANC-1 cells assessed as reduction in cell viability measured after 48 hrs in presence of FeCl3 by MTT assay; type: functional, cell-based; conditions: PANC-1, 48 h; how it was run: as §3
[28] = test system: PC-3; assay: Cytotoxicity against human PC-3 cells assessed as reduction in cell viability measured after 48 hrs in presence of FeCl3 by MTT assay; type: functional, cell-based; conditions: PC-3, 48 h; how it was run: as §3
[29] = test system: A549; assay: Cytotoxicity against human A549 cells assessed as reduction in cell viability measured after 48 hrs by MTT assay; type: functional, cell-based; conditions: A549, 48 h
[30] = test system: HeLa; assay: Cytotoxicity against human HeLa cells assessed as reduction in cell viability measured after 48 hrs in presence of CuCl2 by MTT assay; type: functional, cell-based
[31] = Drug metabolism in human SW1990 cells assessed as nitric oxide release at 10 uM measured after 8 hrs by Griess assay; type: ADME, cell-based; conditions: sw1990, 8 h; how it was run: as §4
[32] = test system: MCF7; assay: Cytotoxicity against human MCF7 cells assessed as reduction in cell viability measured after 48 hrs by MTT assay; type: functional, cell-based; conditions: MCF7, 48 h; how it was run: as §3
[33] = test system: PANC-1; assay: Cytotoxicity against human PANC-1 cells assessed as reduction in cell viability measured after 48 hrs in presence of CuCl2 by MTT assay; type: functional, cell-based; conditions: PANC-1, 48 h; how it was run: as §3
[34] = test system: MCF7; assay: Cytotoxicity against human MCF7 cells assessed as reduction in cell viability measured after 48 hrs in presence of FeCl3 by MTT assay; type: functional, cell-based; conditions: MCF7, 48 h; how it was run: as §3
[35] = test system: SW1990; assay: Cytotoxicity against human SW1990 cells assessed as reduction in cell viability measured after 48 hrs by MTT assay; type: functional, cell-based; conditions: SW1990, 48 h; how it was run: as §3
[36] = test system: HCT-116; assay: Cytotoxicity against human HCT-116 cells assessed as reduction in cell viability measured after 48 hrs in presence of CuCl2 by MTT assay; type: functional, cell-based; conditions: HCT-116, 48 h; how it was run: as §3
[37] = test system: SW1990; assay: Cytotoxicity against human SW1990 cells assessed as reduction in cell viability at 10 to 20 uM measured after 48 hrs by MTT assay; type: functional, cell-based; conditions: dose 10-20 µM; how it was run: as §1
[38] = test system: SW1990; assay: Induction of apoptosis in human SW1990 cells at 12 uM measured after 24 hrs by Annexin V-FITC/propidium iodide staining based flow cytometry; type: functional, cell-based
How it was run: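 SW1990 cells seeded 5 × 10⁵ per well and grown 24 h, then treated 24 h at 8 or 12 µM. Optional 1 h pretreatment with 20 mM NAC or 50 µM carboxyl-PTIO before 12 µM treatment. Cells stained with annexin V-FITC 15 min and PI 5 min at room temperature in the dark, then analysed by flow cytometry. Mean ± SD, n = 3.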

[39] = Stability of compound in pH 7.4 PBS buffer measured after 5 to 24 hrs by RP-HPLC analysis; type: physicochemical; conditions: time 5-24 hrs
How it was run: (§5)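 Compound (1 µM) stirred at 37 °C either in PBS (pH 5.0, 7.4 or 10.0) containing 5% DMSO or in DMEM with 10% FBS. Aliquots were analysed by RP-HPLC (0.1% TFA water/methanol gradient, 256 nm) for remaining intact compound, up to 24 h.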

[40] = Stability of compound in DMEM with 10% fetal bovine serum measured after 5 to 24 hrs by RP-HPLC analysis; type: cell-free; conditions: time 5-24 hrs; how it was run: as §5
[41] = Stability of compound in pH 10 PBS buffer measured after 5 to 24 hrs by RP-HPLC analysis; type: physicochemical; conditions: time 5-24 hrs; how it was run: as §5
[42] = Stability of compound in pH 5 PBS buffer measured after 5 to 24 hrs by RP-HPLC analysis; type: physicochemical; conditions: time 5-24 hrs; how it was run: as §5

Row | Activity [6] | Activity [7] | Compound | Activity [1] | Activity [2] | Activity [3] | Activity [4] | Activity [5] | Activity [8] | pIC50 [12] | pIC50 [13] | pIC50 [19] | pIC50 [20] | pIC50 [26] | pIC50 [27] | pIC50 [33] | pIC50 [35] | other results
1 | Dose-dependent effect | Dose-dependent effect | O=C(c1ccc2cccc(O)c2n1)N1CCN(CCOc2no[n+]([O-])c2S(=O)(=O)c2ccccc2)CC1 | Active | Active | Active | Active | Active | Active | – | – | – | – | – | – | – | – | –
2 | Dose-dependent effect | Dose-dependent effect | O=C(/C=C/c1ccc2cccc(O)c2n1)NCCOc1no[n+]([O-])c1S(=O)(=O)c1ccccc1 | Active | Active | Active | Active | Active | Active | – | – | – | – | – | – | – | – | –
3 | Dose-dependent effect | Dose-dependent effect | O=C(c1ccc2cccc(O)c2n1)N1CCC(Oc2no[n+]([O-])c2S(=O)(=O)c2ccccc2)CC1 | Active | Active | 82.3% | Active | Active | Active | 6.10 | 4.98 | 5.04 | 5.15 | 4.88 | 4.83 | 5.88 | 5.18 | pIC50 [9]: 4.70; Drug metabolism [10]: Metabolite_Detected; pIC50 [11]: 4.95; pIC50 [14]: 4.42; pIC50 [15]: 5.51; pIC50 [16]: 5.39; pIC50 [17]: 5.30; pIC50 [18]: 4.91; pIC50 [21]: 5.67; pIC50 [22]: 4.47; pIC50 [23]: 4.98; pIC50 [24]: 4.76; pIC50 [25]: 4.84; pIC50 [28]: 4.84; pIC50 [29]: 5.11; pIC50 [30]: 5.01; Drug metabolism [31]: Metabolite_Detected; pIC50 [32]: 4.81; pIC50 [34]: 4.77; pIC50 [36]: 5.48
4 | – | – | O=C(NCCCOc1no[n+]([O-])c1S(=O)(=O)c1ccccc1)c1ccc2cccc(OCc3ccccc3)c2n1 | – | – | – | – | – | – | – | – | – | – | – | – | – | – | Activity [37]: inactive; Activity [38]: Active
5 | – | – | CC1(C)OB(c2ccc(COc3cccc4ccc(C(=O)N5CCC(Oc6no[n+]([O-])c6S(=O)(=O)c6ccccc6)CC5)nc34)cc2)OC1(C)C | – | – | – | – | – | – | 5.54 | 4.47 | 4.88 | 4.54 | 4.47 | 4.42 | 5.46 | 4.92 | Stabilty [39]: Stable; Stability [40]: Stable; Stabilty [41]: Stable; Stabilty [42]: Stable
